Results on seven molecules are retold here after ChEMBL document CHEMBL3286358, “Biological evaluation of tanshindiols as EZH2 histone methyltransferase inhibitors” (Bioorg Med Chem Lett, 2014).

Activity calls are given as the source filed them. The calls are words filed in the database; no cut-off is given here.

Assay [1] deals with EZH2/SUZ12/EED complex (Homo sapiens, UniProt O75530+Q15022+Q15910). As to the kind of experiment: (§1) Inhibition of EZH2 histone methyltransferase activity in EZH2/SUZ12/EED protein complex (unknown origin) using histone H3 peptide/S-adenosylmethionine as substrate after 2 hrs by TR-FRET assay. Background: Time-resolved FRET reads energy transfer from a long-lived donor to a nearby acceptor.

Assay [2] addresses EZH2/SUZ12/EED complex (Homo sapiens) (UniProt Q15910+O75530+Q15022). The description is as §1.
Assay [3] deals with A549. The experiment in a line: Cytotoxicity against human A549 cells assessed as growth inhibition after 72 hrs by WST-1 assay. Conditions: A549, 72 h. It counts as functional. The gist of the method: (§2)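 Growth inhibition of tumour lines read by WST-1 viability assay. GI50 taken as the half-maximal growth-inhibitory concentration.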
In general terms: Formazan colour is commonly taken as a measure of viable cells.

A short description of assay [4]: Cytotoxicity against human Pfeiffer cells expressing EZH2 […] mutant assessed as growth inhibition after 72 hrs by WST-1 assay. It counts as functional. The gist of the method:
as §2

Assay [5] deals with Daudi. As to the kind of experiment: Cytotoxicity against human Daudi cells assessed as growth inhibition after 72 hrs by WST-1 assay. It counts as functional. The procedure, abridged:
as §2

Assay [6] can be described thus: Cytotoxicity against human U87MG cells assessed as growth inhibition after 72 hrs by WST-1 assay. It counts as functional, U-87MG ATCC. Conditions: U-87 MG. The gist of the method:
as §2

The subject of assay [7] is T98G. As to the kind of experiment: Cytotoxicity against human T98G cells assessed as growth inhibition after 72 hrs by WST-1 assay. It counts as functional. The procedure, abridged:
as §2

Assay [8] in a line: Cytotoxicity against human U2932 cells assessed as growth inhibition after 72 hrs by WST-1 assay. It counts as functional. Conditions: U2932, 72 h. The gist of the method:
as §2

For assay [9], the system named is PC-3. The experiment in a line: Cytotoxicity against human PC3 cells assessed as growth inhibition after 72 hrs by WST-1 assay. It counts as functional. Particulars: PC-3, 72 h. The procedure, abridged: as §2
Assay [10] is described as follows: Cell cycle arrest in human Pfeiffer cells assessed as accumulation at G1 phase at 2.5 uM after 72 hrs (reference value: 59%). It counts as functional, cell-based. The gist of the method:
(§3)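 Pfeiffer cells (DLBCL carrying EZH2 A677G) exposed 72 h to 1, 2.5 or 5 µM, with untreated control. DNA content histograms are gated as M1 sub-G1, M2 G1, M3 S and M4 G2/M. Values are the percentage of cells in each gate.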

Assay [11] can be described thus: Cell cycle arrest in human Pfeiffer cells assessed as accumulation at S phase at 1 uM after 72 hrs (reference value: 21%). It counts as functional, cell-based. The gist of the method: as §3
In assay [12] the test system is Pfeiffer. The experiment in a line: Induction of apoptosis in human Pfeiffer cells assessed as increase in cleaved caspase-3 level at 1 to 3 uM after 72 hrs by Western blotting analysis. It counts as functional, cell-based. The procedure, abridged: (§4)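 Pfeiffer cells treated 72 h. Lysates analysed by Western blot for apoptosis markers.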
For orientation: In western blotting, separated proteins are transferred to a membrane and probed.

Assay [13] in a line: Cell cycle arrest in human Pfeiffer cells assessed as accumulation at G1 phase at 5 uM after 72 hrs (reference value: 59%). It counts as functional, cell-based. The gist of the method: as §3
Assay [14] is described as follows: Cell cycle arrest in human Pfeiffer cells assessed as accumulation at sub-G1 phase at 1 uM after 72 hrs (reference value: 9%). It counts as functional, cell-based. The gist of the method: as §3
Assay [15] in a line: Cell cycle arrest in human Pfeiffer cells assessed as accumulation at sub-G1 phase at 5 uM after 72 hrs (reference value: 9%). It counts as functional, cell-based. The procedure, abridged: as §3
Assay [16] can be described thus: Cell cycle arrest in human Pfeiffer cells assessed as accumulation at G2/M phase at 1 uM after 72 hrs (reference value: 10%). It counts as functional, cell-based. The gist of the method: as §3
Assay [17] has as its target Histone-lysine N-methyltransferase EZH2 (Homo sapiens) (UniProt Q15910). Particulars: 3 uM.
For assay [18], the system named is Pfeiffer. The experiment in a line: Induction of apoptosis in human Pfeiffer cells assessed as increase in cleaved PARP level at 1 to 3 uM after 72 hrs by Western blotting analysis. It counts as functional, cell-based. The gist of the method:
as §4

Assay [19] can be described thus: Cell cycle arrest in human Pfeiffer cells assessed as accumulation at G2/M phase at 2.5 uM after 72 hrs (reference value: 10%). It counts as functional, cell-based. The procedure, abridged: as §3
A short description of assay [20]: Cell cycle arrest in human Pfeiffer cells assessed as accumulation at sub-G1 phase at 2.5 uM after 72 hrs (reference value: 9%). It counts as functional, cell-based. The gist of the method:
as §3

Assay [21] has as its system Pfeiffer. As to the kind of experiment: Induction of apoptosis in human Pfeiffer cells assessed as DNA content at 1 to 5 uM after 72 hrs by DAPI staining-based analysis. It counts as functional, cell-based. The procedure, abridged: as §3
Assay [22] has as its target Histone-lysine N-methyltransferase EZH2 (Homo sapiens) (UniProt Q15910). Conditions: 1 to 3 uM.
Assay [23] concerns the target EZH2/SUZ12/EED/RBBP7/RBBP4. As to the kind of experiment: Competitive inhibition of EZH2 histone methyltransferase activity in EZH2/SUZ12/EED/RbAp46/48 (unknown origin) using histone H3 peptide/varying concentration of S-adenosylmethionine as substrate after 2 hrs by Lineweaver-Burk plot analysis. It counts as protein-complex assay, Homo sapiens. The procedure, abridged: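 PRC2 complex (EZH2, EED, SUZ12, RbAp46/48) as enzyme. Histone H3 peptide fixed at 150 nM, SAM varied. Inhibitor at 0, 0.625, 1.25 and 2.5 µM.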

A short description of assay [24]: Cell cycle arrest in human Pfeiffer cells assessed as accumulation at G1 phase at 1 uM after 72 hrs (reference value: 59%). It counts as functional, cell-based. The procedure, abridged:
as §3

The nature of assay [25]: Inhibition of EZH2 histone methyltransferase […] mutant in EZH2/SUZ12/EED/RbAp46/48 protein complex (unknown origin) using histone H3 peptide/S-adenosylmethionine as substrate after 2 hrs by Lineweaver-Burk plot analysis. The arrangement: species or system Homo sapiens. The gist of the method: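 EZH2 A677G mutant activity measured with inhibitor at 0, 0.625, 1.25 and 2.5 µM. Inhibition mode analysed by Lineweaver–Burk plot.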

Assay [26] is described as follows: Cell cycle arrest in human Pfeiffer cells assessed as accumulation at S phase at 2.5 uM after 72 hrs (reference value: 21%). It counts as functional, cell-based. The procedure, abridged: as §3
The nature of assay [27]: Cell cycle arrest in human Pfeiffer cells assessed as accumulation at S phase at 5 uM after 72 hrs (reference value: 21%). It counts as functional, cell-based. The gist of the method:
as §3

Assay [28] is described as follows: Cell cycle arrest in human Pfeiffer cells assessed as accumulation at G2/M phase at 5 uM after 72 hrs (reference value: 10%). It counts as functional, cell-based. The procedure, abridged: as §3
Assay [29] deals with Histone-lysine N-methyltransferase EZH2 (Homo sapiens) (UniProt Q15910). Particulars: 3 uM. This is another data set of the same source.
Assay [30] has as its system Pfeiffer. The experiment in a line: Induction of apoptosis in human Pfeiffer cells assessed as increase in cleaved caspase-7 level at 1 to 3 uM after 72 hrs by Western blotting analysis. It counts as functional, cell-based. The procedure, abridged: as §4

Chain of EZH2/SUZ12/EED complex (Q15910 whole entry): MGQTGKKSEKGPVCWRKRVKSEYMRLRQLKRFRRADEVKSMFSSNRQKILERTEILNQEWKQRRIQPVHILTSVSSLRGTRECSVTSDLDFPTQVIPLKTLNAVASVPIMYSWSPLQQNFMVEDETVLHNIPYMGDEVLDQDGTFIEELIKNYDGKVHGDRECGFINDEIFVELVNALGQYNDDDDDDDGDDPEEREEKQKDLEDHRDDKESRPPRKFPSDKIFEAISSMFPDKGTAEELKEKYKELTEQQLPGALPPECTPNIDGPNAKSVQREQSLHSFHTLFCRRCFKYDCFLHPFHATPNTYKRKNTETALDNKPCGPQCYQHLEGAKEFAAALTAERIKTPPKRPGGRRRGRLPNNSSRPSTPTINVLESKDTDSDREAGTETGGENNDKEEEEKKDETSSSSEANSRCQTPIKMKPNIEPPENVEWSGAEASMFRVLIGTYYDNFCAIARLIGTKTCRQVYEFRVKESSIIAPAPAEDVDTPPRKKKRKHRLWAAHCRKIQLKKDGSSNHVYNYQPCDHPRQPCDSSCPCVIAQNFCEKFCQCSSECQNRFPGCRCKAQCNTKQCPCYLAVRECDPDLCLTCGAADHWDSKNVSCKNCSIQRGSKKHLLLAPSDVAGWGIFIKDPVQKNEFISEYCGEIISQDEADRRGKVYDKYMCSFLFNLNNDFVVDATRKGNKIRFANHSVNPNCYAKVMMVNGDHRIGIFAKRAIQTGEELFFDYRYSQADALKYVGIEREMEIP
Chain of EZH2/SUZ12/EED complex (O75530 whole entry): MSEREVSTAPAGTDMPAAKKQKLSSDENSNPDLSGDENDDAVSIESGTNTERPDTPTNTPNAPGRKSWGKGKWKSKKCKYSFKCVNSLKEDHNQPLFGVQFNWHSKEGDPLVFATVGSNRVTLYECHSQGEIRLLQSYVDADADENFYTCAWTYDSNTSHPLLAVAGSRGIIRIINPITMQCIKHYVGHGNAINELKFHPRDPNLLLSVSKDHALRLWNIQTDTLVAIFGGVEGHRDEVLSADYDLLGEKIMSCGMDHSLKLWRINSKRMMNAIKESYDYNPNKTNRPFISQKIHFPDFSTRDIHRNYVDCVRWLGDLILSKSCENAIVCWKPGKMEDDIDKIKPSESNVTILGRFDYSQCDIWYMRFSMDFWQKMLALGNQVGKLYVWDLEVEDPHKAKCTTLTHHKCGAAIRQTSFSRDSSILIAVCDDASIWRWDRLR
Chain of EZH2/SUZ12/EED complex (Q15022 whole entry): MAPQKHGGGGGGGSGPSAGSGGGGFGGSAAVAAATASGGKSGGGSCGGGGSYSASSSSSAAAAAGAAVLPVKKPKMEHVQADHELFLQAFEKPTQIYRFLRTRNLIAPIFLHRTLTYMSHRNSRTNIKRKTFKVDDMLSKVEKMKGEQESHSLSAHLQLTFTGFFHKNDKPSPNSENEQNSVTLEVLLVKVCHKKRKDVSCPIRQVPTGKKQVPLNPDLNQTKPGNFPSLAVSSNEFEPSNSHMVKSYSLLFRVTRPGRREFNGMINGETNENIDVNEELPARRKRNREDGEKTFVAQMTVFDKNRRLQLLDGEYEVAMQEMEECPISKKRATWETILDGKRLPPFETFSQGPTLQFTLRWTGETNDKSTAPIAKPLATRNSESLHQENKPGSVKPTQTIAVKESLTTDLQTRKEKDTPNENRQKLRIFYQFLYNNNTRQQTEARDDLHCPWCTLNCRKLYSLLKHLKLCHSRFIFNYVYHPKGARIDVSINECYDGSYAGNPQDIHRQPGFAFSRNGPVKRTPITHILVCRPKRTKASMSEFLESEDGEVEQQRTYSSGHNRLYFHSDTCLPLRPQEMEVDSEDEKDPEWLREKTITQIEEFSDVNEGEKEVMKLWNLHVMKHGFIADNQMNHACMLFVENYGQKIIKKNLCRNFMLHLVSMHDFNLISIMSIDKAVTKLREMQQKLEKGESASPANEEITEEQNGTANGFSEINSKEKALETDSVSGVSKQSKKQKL
Chain of Histone-lysine N-methyltransferase EZH2 (Homo sapiens) (Q15910 whole entry, looked up): as the sequence (Q15910 whole entry) above
Chain of EZH2/SUZ12/EED complex (Homo sapiens) (O75530 2-441 partner limits assumed): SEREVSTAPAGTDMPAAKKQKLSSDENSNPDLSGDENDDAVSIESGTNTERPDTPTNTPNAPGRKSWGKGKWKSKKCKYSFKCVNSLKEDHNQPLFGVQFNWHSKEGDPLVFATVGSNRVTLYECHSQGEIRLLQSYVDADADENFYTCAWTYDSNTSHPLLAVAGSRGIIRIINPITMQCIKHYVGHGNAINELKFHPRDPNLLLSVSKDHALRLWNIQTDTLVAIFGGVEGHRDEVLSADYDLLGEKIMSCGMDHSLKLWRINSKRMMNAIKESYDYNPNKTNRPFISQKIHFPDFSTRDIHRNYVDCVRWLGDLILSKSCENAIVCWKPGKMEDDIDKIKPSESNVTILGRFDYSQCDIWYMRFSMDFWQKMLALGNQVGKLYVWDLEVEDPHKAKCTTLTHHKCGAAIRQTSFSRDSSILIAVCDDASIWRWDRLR
Chain of EZH2/SUZ12/EED complex (Homo sapiens) (Q15022 whole entry partner): as the sequence (Q15022 whole entry) above
Chain of EZH2/SUZ12/EED complex (Homo sapiens) (Q15910 whole entry): as the sequence (Q15910 whole entry) above

`Cc1coc2c1C(=O)C(=O)c1c-2ccc2c(C)cccc12` [TANSHINONE I]: the 50% inhibitory concentration (IC50) (in general, the point on the concentration scale where inhibition reaches its midpoint) in assay [1] worked out at 8.9 µM. The inhibition (usually the share of the control response that was lost under treatment) in assay [2] was “Dose-dependent effect”.
As for `COC(=O)[C@@]1(C)CCCc2c1ccc1c2C(=O)C(=O)c2c(C)coc2-1` [METHYL TANSHINONATE], the half-maximal inhibitory concentration (IC50) in [1] worked out at 9.6 µM. Also, the inhibition entry in assay [2] is “Dose-dependent effect”.
In the same order, the values of `Cc1coc2c1C(=O)C(=O)c1c-2ccc2c1CCCC2(C)CO` (configuration not stated) [TANSHINONE IIB] are 4.8 µM and “Dose-dependent effect”.
In the same order, the values of `Cc1coc2c1C(=O)C(=O)c1c-2ccc2c1CCCC2(C)C` [TANSHINONE IIA] are 28.1 µM and “Dose-dependent effect”.
In the same order, the values of `Cc1coc2c1C(=O)C(=O)c1c-2ccc2c1CC[C@H](O)[C@]2(C)O` are 0.52 µM and “Dose-dependent effect”.
For `CC[C@H](C)n1cc(C)c2c(C(=O)NCc3c(C)cc(C)[nH]c3=O)cc(-c3ccc(N4CCNCC4)nc3)cc21` [GSK2816126], the GI50 (commonly the concentration that inhibits growth by half) was found to be 18.7 µM in assay [3]; 0.18 µM in assay [4]; 11.2 µM in assay [5]; 28.5 µM in assay [6]; 12.6 µM in [7]; 6.7 µM in assay [8]. Further, the GI50 in assay [9] came to 9.4 µM.
Take `Cc1coc2c1C(=O)C(=O)c1c-2ccc2c1CC[C@@H](O)[C@]2(C)O`: the Activity was determined as 51% in assay [10]; 20% in [11]; 41% in assay [13]; 11% in assay [14]; 21% in assay [15]; 11% in assay [16]. Also, the Activity in assay [19] amounted to 11%; in [20], 13%; in assay [24], 58%; in [26] it was 24%; in assay [27] it was 29%; in assay [28], 7%. The outcome in [12], in assay [18], in assay [21] and in [30] was Active. The 50% growth inhibitory concentration (GI50) in [3] was found to be 4.2 µM; in assay [4], 1.5 µM; in [5], 10.6 µM; in [6], 5.7 µM; in assay [7], 6 µM; in assay [8], 9.5 µM. In [9], the concentration for 50% growth inhibition (GI50) turned out to be 4 µM. Moreover, the inhibition in assay [17] is 50%; in assay [2], “Dose-dependent effect”; in assay [29], 50%. In addition, the inhibition result in assay [22] is “Active”. Also, the inhibition constant Ki (as a rule, a dissociation constant, usually derived from enzyme kinetics or from competition with a known ligand) in [23] was found to be 0.194 µM; in assay [25], 0.176 µM. In [1], this molecule had a 50% inhibitory concentration (IC50) of 0.55 µM.
